Results as given in ChEMBL document CHEMBL4229446, “Development of Novel Monoamine Oxidase-B (MAO-B) Inhibitors with Reduced Blood-Brain Barrier Permeability for the Potential Management of Noncentral Nervous System (CNS) Diseases” (J Med Chem, 2018).

What was measured:
[1] = Apparent half-life of the terminal disposition phase in C57BL/6 mouse brain at 10.8 mg/kg, iv administered as single dose measured 24 hrs by UPLC-MS/MS analysis; assay type: ADME, organism-based; conditions: read-out: t1/2 lambda z (converted)
Summary of the method: (§1)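 21 animals dosed at 0 min, 3 sacrificed at each of 0, 5, 15, 30 min, 1, 4 and 24 h. Plasma was extracted by protein precipitation with phospholipid removal. Brain was weighed, bead-homogenised in 50 mM ammonium formate and extracted in acidified organic solvent. Quantified by UPLC-MS/MS (MRM). Brain ng/g taken as ng/mL. Parameters came from noncompartmental analysis. Kp = AUClast brain/plasma.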

[2] = system: Mus musculus; assay: Acute toxicity in C57BL/6 mouse assessed as piloerection at 10.8 mg/kg, po after 1 hr post-injection; assay type: organism-based; conditions: in vivo
[3] = system: Mus musculus; assay: Acute toxicity in C57BL/6 mouse assessed as lethargy at 10.8 mg/kg, iv after 1 hr post-injection; assay type: organism-based; conditions: in vivo
[4] = Cmax in C57BL/6 mouse plasma at 10.8 mg/kg, iv administered as single dose measured 24 hrs by UPLC-MS/MS analysis; assay type: ADME, organism-based; design: dose 10.8 mg/kg, route intravenous
Summary of the method: (§2)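 Plasma extracted by protein precipitation/phospholipid removal; brain weighed, homogenised in 50 mM ammonium formate, extracted in acidified organic solvent, ng/g taken as ng/mL. Quantified by UPLC-MS/MS (MRM); parameters by noncompartmental analysis.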

[5] = system: Mus musculus; assay: Acute toxicity in C57BL/6 mouse assessed as piloerection at 10.8 mg/kg, iv after 1 hr post-injection; assay type: organism-based; conditions: in vivo
[6] = system: Mus musculus; assay: Acute toxicity in C57BL/6 mouse assessed as piloerection at 10.8 mg/kg, sc after 1 hr post-injection; assay type: organism-based; conditions: in vivo
[7] = Metabolic stability in human liver microsomes assessed as parent compound remaining at 1 uM after 60 mins by UPLC-MS/MS analysis; assay type: ADME, microsome; conditions: microsomes, 1 h, 1 µM
Summary of the method: (§3)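 Compound at 1 μM with 0.5 mg/mL mouse or human liver microsomes in 100 mM potassium phosphate pH 7.4, 3.3 mM MgCl2, 1 mM NADPH, at 37 °C. Started with NADPH; minus-NADPH control run. Stopped at 0, 5, 15, 30, 45 and 60 min with acetonitrile/formic acid plus internal standard. Parent remaining by UPLC-MS/MS, in triplicate.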

[8] = Tmax in C57BL/6 mouse brain at 10.8 mg/kg, iv administered as single dose measured 24 hrs by UPLC-MS/MS analysis; assay type: ADME, organism-based; summary of the method: as §2
[9] = system: Mus musculus; assay: Acute toxicity in C57BL/6 mouse assessed as lethargy at 10.8 mg/kg, po after 1 hr post-injection; assay type: organism-based; conditions: in vivo
[10] = Metabolic stability in mouse liver microsomes assessed as parent compound remaining at 1 uM after 60 mins by UPLC-MS/MS analysis; assay type: ADME, microsome; conditions: microsomes, 1 h, 1 µM; summary of the method: as §3
[11] = Metabolic stability in human plasma assessed as parent compound remaining at 5 uM after 4 hrs by UPLC-MS/MS analysis; assay type: ADME, cell-free; conditions: read-out: Stability
Summary of the method: (§4)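 Compound at 5 μM was incubated in mouse or human plasma at 37 °C with shaking. Sampled at 0, 5, 15, 30, 60, 120 and 240 min and stopped with ice-cold acetonitrile/0.1% formic acid containing internal standard. Supernatants analysed by UPLC-MS/MS for parent remaining. Run in triplicate.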

[12] = Ratio of AUClast in brain to plasma in C57BL/6 mouse at 10.8 mg/kg, iv administered as single dose measured 24 hrs by UPLC-MS/MS analysis; assay type: ADME, organism-based; summary of the method: as §1
[13] = system: Mus musculus; assay: Acute toxicity in C57BL/6 mouse assessed as lethargy at 10.8 mg/kg, sc after 1 hr post-injection; assay type: organism-based; conditions: in vivo
[14] = Apparent half-life of the terminal disposition phase in C57BL/6 mouse plasma at 10.8 mg/kg, iv administered as single dose measured 24 hrs by UPLC-MS/MS analysis; assay type: ADME, organism-based; conditions: read-out: t1/2 lambda z (converted); summary of the method: as §2
[15] = Cmax in C57BL/6 mouse brain at 10.8 mg/kg, iv administered as single dose measured 24 hrs by UPLC-MS/MS analysis; assay type: ADME, organism-based; design: dose 10.8 mg/kg, route intravenous; summary of the method: as §1
[16] = Metabolic stability in mouse plasma assessed as parent compound remaining at 5 uM after 4 hrs by UPLC-MS/MS analysis; assay type: ADME, cell-free; conditions: read-out: Stability; summary of the method: as §4
[17] = AUClast in C57BL/6 mouse plasma at 10.8 mg/kg, iv administered as single dose measured 24 hrs by UPLC-MS/MS analysis; assay type: ADME, organism-based; design: dose 10.8 mg/kg, route intravenous, time 0 - last; summary of the method: as §2
[18] = AUClast in C57BL/6 mouse brain at 10.8 mg/kg, iv administered as single dose measured 24 hrs by UPLC-MS/MS analysis; assay type: ADME, organism-based; design: dose 10.8 mg/kg, route intravenous, time 0 - last; summary of the method: as §1
[19] = Tmax in C57BL/6 mouse plasma at 10.8 mg/kg, iv administered as single dose measured 24 hrs by UPLC-MS/MS analysis; assay type: ADME, organism-based; summary of the method: as §2

In the case of `C#CCN(C)[C@H](C)Cc1ccccc1` [SELEGILINE], the half-life [1] was 17.4 min, the Activity [2] was “Toxic” and the Activity [3] was “Toxic”. The Cmax [4] was 569 ng/mL, the Activity [5] was “Toxic” and the Activity [6] was “Toxic”. For the same compound, the Stability [7] was “Unstable”, the Tmax [8] was 5 min and the Activity [9] was “Toxic”. For the same compound, the Stability [10] was “Unstable”, the remaining at 4 h, 5 µM [11] was 55% and the Kp at 24 h [12] was 5.73. For the same compound, the Activity [13] was “Toxic”, the half-life [14] was 33.6 min and the Cmax [15] was 4220 ng/mL. For the same compound, the remaining at 4 h, 5 µM [16] was 61%, the AUC(0-t) at 24 h [17] was 242 ng·h/mL and the AUC(0-t) at 24 h [18] was 1390 ng·h/mL. The Tmax [19] was 5 min.
